Screening data (PubChem)
This is a sample that favours compounds with a hit; in the whole collection about 2% have one here.
ARFGAP1 inhibitor: inhibitors of rat ARFGAP1. Arfgap1-stimulated ARF1 GTP hydrolysis, GDP FP detection. actives 0.26% (n = 360,000). inhibition, % at 16.5 µM. Q62848;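 active = inhibition above a per-plate limit, mean inhibition of low control wells plus 3 SD, cut at about 25% in these data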;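 also: 0% = DMSO wells with enzyme and 100% = wells lacking Arfgap1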
Target sequence (Q62848 1-136 limits assumed): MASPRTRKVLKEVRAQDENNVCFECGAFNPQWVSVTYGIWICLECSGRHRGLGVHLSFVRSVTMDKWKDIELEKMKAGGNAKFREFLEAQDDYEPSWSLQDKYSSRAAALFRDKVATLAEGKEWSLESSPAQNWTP
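Material – truncated rat Arfgap1 GAP domain · Buffer or medium – HEPES-based buffer, pH 7.5 · Reagent – human ARF1(Δ1-17)-GTP substrate · Dosing – 16.5 µM single point, 1.26% DMSO · Schedule – GTP hydrolysis reaction 2 h at 25 °C · Technique – GDP detection by fluorescence polarization · Benchmarks – No-Arfgap1 wells (100%) versus DMSO full-reaction wells (0%) · Repeats – single replicate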
MBD2 inh: inhibitors of human MBD2 binding to methylated oligonucleotide; Q9UBB5; TR-FRET; inhibition, % at 4.4 µM; actives 0.31% (n = 370,000); in the data active = inhibition above about 13%
UHRF1 binding: blocks human UHRF1 binding to methylated DNA | Q96T88 | UHRF1 binding to methylated oligo, TR-FRET | inhibition, % at 4.4 µM | actives 0.75% (n = 370,000) | AID 687016; in the data active = inhibition above about 21%;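 also: UHRF1 SRA domain binding a hemimethylated CpG hairpin DNA probe; 0% = median of test compound wells and 100% = reference inhibitor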
TDP2 inh: blocks human TDP2 phosphodiesterase activity; O95551; recombinant TDP2, T5PNP hydrolysis, p-nitrophenol absorbance 415 nm; inhibition, % at 12.8 µM; actives 0.34% (n = 370,000); AID 720702;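 active = inhibition above the mean of all tested compounds plus 3 SD, set per campaign, cut at about 25% in these data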;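 also: 0% = DMSO with enzyme and 100% = buffer with substrate but no TDP2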
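Read-out basis: percent inhibition. System: recombinant human TDP2. Buffer or medium: Mg2+-containing Tris-HCl buffer, pH 7.5. Repeats: single replicate. Timing: reaction 2 h, 37 °C. Benchmarks: high control without enzyme, low control DMSO plus TDP2. Probe or stimulus: 5 mM T5PNP. Doses: 12.8 µM only. Measured by: epi absorbance of p-nitrophenol freed from T5PNP by hydrolysis.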
LEDGF integ inh: blocks HIV-1 LEDGF/p75-dependent DNA integration; actives 0.64% (n = 370,000); AID 743269; inhibition, % at 3.7 µM; TR-FRET IN-LEDGF/p75 DNA integration, Eu/Cy5;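 active = inhibition above the screen-wide mean plus 3 SD, cut at about 13% in these data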;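 also: signal is the Cy5 over europium emission ratio at 671 and 618 nm; 0% = plate median of compound wells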
ASAP1 inh: ASAP1 ArfGAP inhibition. actives 0.19% (n = 360,000). inhibition, % at 16.5 µM. ASAP1-stimulated ARF1 GTP hydrolysis, GDP FP detection; in the data active = inhibition above about 25%;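 also: 0% = vehicle with enzyme and substrate and 100% = no enzyme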
Target sequence (Q9ULH1 325-724 limits assumed): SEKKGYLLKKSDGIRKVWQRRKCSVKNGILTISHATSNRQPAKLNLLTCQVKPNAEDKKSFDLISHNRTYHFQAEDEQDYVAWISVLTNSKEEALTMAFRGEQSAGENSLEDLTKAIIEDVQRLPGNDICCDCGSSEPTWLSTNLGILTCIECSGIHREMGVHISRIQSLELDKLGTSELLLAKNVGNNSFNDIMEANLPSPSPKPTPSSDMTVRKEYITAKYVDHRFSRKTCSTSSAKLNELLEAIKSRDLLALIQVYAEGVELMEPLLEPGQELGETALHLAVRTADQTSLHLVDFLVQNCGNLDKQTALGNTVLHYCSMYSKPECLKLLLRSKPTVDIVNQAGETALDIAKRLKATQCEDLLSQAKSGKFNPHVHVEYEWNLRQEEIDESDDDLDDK
* = called active by the depositor; x = no result given.

SMILES	ARFGAP1 inhibitor	MBD2 inh	UHRF1 binding	TDP2 inh	LEDGF integ inh	ASAP1 inh
CC(C)(C)c1cc(CCC(=O)NCCc2ccccn2)cc(C(C)(C)C)c1O	9	2	1	-12	-4	-1
CCOC(=O)Cn1cc(CN2C(C(=O)OC)CN(Cc3ccc(OC)cc3)CCS2(=O)=O)nn1 (centres undefined)	x	6	80*	8	2	x
O=C(NC1CCCCN(Cc2cccc(F)c2)C1=O)c1ccc(F)cc1 (centres undefined)	x	-1	0	4	-4	x
Cc1cccc2nc(CSc3nnc(N)s3)cn12	-11	-6	-1	4	4	-15
COc1cc(/C=C/c2nc(N)nc(-c3ccccc3O)n2)cc(OC)c1OC	14	0	-4	8	4	24
Cc1cc(C)cc(OCC(=O)NC2CCCc3ccccc32)c1 (centres undefined)	-2	-1	21*	3	0	-3
C(CCN1CCOCC1)CN1CCOCC1	-4	1	2	4	-3	3
Cc1cc(C)n2cc(CSc3nnc(N)s3)nc2n1	10	7	22*	5	9	-1
COCCNC(=O)/C(C#N)=C/c1c(N2CCN(C)CC2)nc2c(C)cccn2c1=O	7	-7	-4	-11	-9	7
O=C(/C=C/c1ccc2c(c1)OCO2)c1cccnc1	-4	4	-1	-2	-3	10
O=C(N/N=C/c1ccc(-c2ccccc2C(=O)O)o1)c1cccs1	-5	-2	23*	2	5	5
O=C1NC[C@H](CCCCN2C[C@H](Cc3ccc(O)cc3)N(CCc3ccc(O)cc3)C(=O)C2=O)N(Cc2ccccc2)C1=O	3	12	22*	4	0	3
COc1ccc(OC)c(NC(=O)C2(C)CCN2C(=O)CC2CC2)c1 (centres undefined)	1	1	28*	8	3	4
COc1ccc(/C=N/OCC(=O)N=Nc2c(O)[nH]c3ccc(Br)cc23)cc1	-8	6	21*	-3	0	-1
C[C@@H]1CC2=C(C(=O)OC(C)(C)O2)[C@H](c2ccc(F)cc2)O1	-6	-4	-2	-6	3	-8
CC(NC(=O)c1ccc(CS(=O)(=O)c2cccc(C(F)(F)F)c2)o1)c1ccc2c(c1)OCCO2 (centres undefined)	15	2	42*	-10	-5	2
O=C(Cc1ccc(S(=O)(=O)N2CCOCC2)s1)NCC(=O)Nc1ccccc1Br	8	7	4	-4	-2	1
O=c1cc(-c2ccc(O)cc2)oc2cc(O)cc(O)c12	16	5	-3	0	-4	11
O=C(NC1CCSc2ccccc21)c1cc([N+](=O)[O-])ccc1N1CCOCC1 (centres undefined)	0	-2	2	18	14*	6
CCOc1ccccc1NC(=O)C(NCCc1ccc(OC)cc1)c1ccccc1 (centres undefined)	6	2	1	3	-5	-7
Cn1nc(CC(=O)Nc2ncc(Br)s2)c2ccccc2c1=O	4	7	22*	0	-1	4
O=C(OC12CCCN(C1)/C(=C/c1ccncc1)C2)c1ccccc1 (centres undefined)	x	-4	0	6	-1	x
CC(=O)N1c2ccc(S(=O)(=O)N3CCCC3C(=O)NCc3ccccc3Cl)cc2CC1C (centres undefined)	1	3	49*	-2	-6	7
Cc1oc2c(c(C)cc3oc(=O)c(CC(=O)NCC(=O)NCC(=O)NCC(C)O)c(C)c32)c1C (centres undefined)	-4	-8	65*	-3	-5	4
O=C(CN1C(=O)CSc2ccc(S(=O)(=O)N3CCCCC3)cc21)NCc1cccnc1	1	12	4	-13	2	1
SMILES	ARFGAP1 inhibitor	MBD2 inh	UHRF1 binding	TDP2 inh	LEDGF integ inh	ASAP1 inh
COc1cccc(-c2nnc(SCc3cc(C)ccc3C)n2Cc2ccco2)c1	x	-5	0	-7	0	x
CCOc1ccccc1NC(=O)CSc1nnc(SCc2ccccc2)s1	x	-2	0	-10	0	x
CCCOc1ccc(N2CC(C(=O)Nc3ncccc3C)CC2=O)cc1 (centres undefined)	-13	5	2	-5	0	-5
COc1ccccc1/C=N/NC(=O)CN(C1=NS(=O)(=O)c2ccccc21)c1ccccc1	40*	3	0	2	-2	8
CCCCSc1nc2c([nH]1)c(=S)n(C)c(=O)n2C	-1	-6	-3	-3	-1	2
COc1ccc(-c2ccc(C(=O)NCC3CC3)c3occc23)c(C)c1	5	6	5	-5	-4	10
Cc1ccc(N=C2NC(=O)/C(=C\c3ccco3)S2)cc1	-8	0	0	4	4	2
COCc1cc(=O)n2[nH]c(-c3ccsc3-n3c(C)ccc3C)cc2n1	-3	36*	72*	5	81*	11
COc1ccc(-c2c(C)n([O-])c(C)c(C)[n+]2=O)cc1OC	7	8	23*	7	2	0
COc1ccc(NC(=O)C[C@H]2C(=O)N(c3ccc(Br)cc3)C[C@@H]2c2ccc(OC)cc2)cc1	0	4	-1	-3	5	0
COC(=O)/C=c1/s/c(=C(/C#N)C(=O)N2CCCCC2)n(-c2ccccc2)c1=O	5	-2	2	-3	-2	6
CC1CCN(Cc2nnnn2CCCC(=O)NC(c2ccccn2)C(F)(F)F)CC1 (centres undefined)	-6	-6	-2	9	28*	5
CC(=O)c1cccc(NC(=O)N2CCCC2C(=O)Nc2cccc(C)c2)c1 (centres undefined)	-13	9	21*	3	1	9
C=C(C)CCC(C)N1CCC(n2nccc2NC(=O)CCCc2ccccc2)CC1 (centres undefined)	16	2	21*	6	1	3
CCC(CC)C(=O)Nc1cccc(C(=O)Nc2nnc(C)s2)c1	13	-4	23*	-2	-3	6
O=C(Nc1ccc(Cl)cc1)Nc1ccccc1C(=O)N1CCCC1	x	-4	-4	2	0	x
O=C1N=C(N2CCCCC2)S/C1=C/C1=Cc2ccccc2OC1	3	5	1	-15	-5	-6
CCOC(=O)c1c(N)sc(N)c1C(=O)OCC	4	-4	-1	-14	0	-8
CCOC1=C2CN(S(=O)(=O)c3ccc(C)cc3)[C@H](c3ccccc3)C[C@@H]2N(S(C)(=O)=O)[C@H](c2ccccc2)C1	-4	-5	28*	8	1	-5
CCOc1ccc(N(CC(=O)Nc2c(C)n(C)n(-c3ccccc3)c2=O)S(=O)(=O)c2ccc(C(C)(C)C)cc2)cc1	x	-1	1	-9	0	x
